Screening results from PubChem BioAssay.
Sampled rows, rich in hits. Any-hit rate of the full collection: about 5.8%.
PLK1 PBD inh: Plk1 (human) PBD binding inhibition. P53350. Plk1 PBD phosphopeptide binding, fluorescence polarization. inhibition, %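 (tested at about 20 µM)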. hit rate 0.13% among 97,000; in the data active = inhibition above about 34%, passing the limit was not always enough
Target sequence (P53350 whole entry, looked up): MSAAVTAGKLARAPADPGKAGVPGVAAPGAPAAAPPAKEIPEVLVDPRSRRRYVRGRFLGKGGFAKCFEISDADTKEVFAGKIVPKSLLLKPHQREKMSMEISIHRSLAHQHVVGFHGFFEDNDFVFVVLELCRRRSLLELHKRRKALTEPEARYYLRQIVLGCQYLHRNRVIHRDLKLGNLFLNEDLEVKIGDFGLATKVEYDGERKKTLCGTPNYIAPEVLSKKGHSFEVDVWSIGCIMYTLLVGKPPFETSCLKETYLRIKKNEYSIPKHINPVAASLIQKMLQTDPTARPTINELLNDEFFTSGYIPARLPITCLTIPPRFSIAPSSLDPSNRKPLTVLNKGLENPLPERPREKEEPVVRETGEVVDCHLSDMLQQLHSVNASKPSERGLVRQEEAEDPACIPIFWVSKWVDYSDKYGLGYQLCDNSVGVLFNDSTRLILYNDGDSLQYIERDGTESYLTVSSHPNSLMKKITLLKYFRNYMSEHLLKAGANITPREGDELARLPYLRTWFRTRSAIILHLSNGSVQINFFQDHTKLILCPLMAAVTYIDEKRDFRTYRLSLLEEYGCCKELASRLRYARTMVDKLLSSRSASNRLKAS
HIV Rev-RRE inh: disrupts HIV-1 Rev binding to RRE RNA. P05866. Rev peptide-RRE RNA binding, FRET. inhibition, % at 8 µM. hit rate 0.79% among 97,000. AID 704;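 active = inhibition above the screen-wide mean plus 3 SD, cut at about 35% in these data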;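 also: 0% = median DMSO wells and 100% = median Neomycin B control wells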
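Test system: Cy5-tagged RRE RNA duplex with fluorescein-tagged Rev peptide; Probe or stimulus: labelled Rev peptide; Schedule: 5 min preincubation and 15 min binding, 25 °C; Signal: FRET fluorescence readout; Evaluation: % inhibition from 671/540 nm acceptor-to-donor ratio, scaled between controls; Control set: DMSO and neomycin B.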
Cav3 T inh: blocks human Cav3.2 T-type calcium channel; O95180; AID 449739; hit rate 4% among 100,000; B-score at 10 µM; Cav3.2-expressing cells, Fluo-4 calcium fluorescence FDSS; active compounds read low;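 active = single-dose well whose peak fluorescence ratio is a statistical outlier from its plate by either plate-standardised score or position-corrected B-score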
PLK1 inh: inhibitors of human PLK1 kinase; P53350; recombinant PLK1 kinase, TR-FRET peptide phosphorylation; inhibition, % at 10 µM; hit rate 0.53% among 97,000; AID 619;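 active = inhibition of 50% or more in the single-concentration screen; inactive = inhibition below 50%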;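 also: 0% = DMSO max control and 100% = H-89 dihydrochloride min control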
Pyk2 oligo antag: Pyk2 (human) oligomerization antagonism | z-score (the deposit names both 25 µM and 10 µM) | Q14289 | Q293 cells, Pyk2 FERM NanoBiT luminescence; active compounds read low | hit rate 0.83% among 99,000 | AID 1347419;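 active = Z-score of -3 or lower, scaled per plate to the spread of control and sample wells; inactive = z-score above -3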;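 also: negative z-score means lost luminescence so less FERM oligomerization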
FAK inh: blocks human focal adhesion kinase activity. Q05397. biochemical FAK kinase activity assay. inhibition, %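 (tested at 7 µM)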. hit rate 0.84% among 97,000. AID 727; in the data active = inhibition above about 19%;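 also: 0% = DMSO and 100% = reference compound high control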
* = called active by the depositor; x = no result given; [ ] = dose if it differs, or a comment.

SMILES	PLK1 PBD inh	HIV Rev-RRE inh	Cav3 T inh	PLK1 inh	Pyk2 oligo antag	FAK inh
CCc1nc(NCc2ccco2)c2oc3ccccc3c2n1	33	6	-0.19	0	-1.3	23*
Cc1cccc(C)c1-n1c(C)cc(/C=C2\NC(=O)NC2=O)c1C	24	6	-6.8*	-6	-0.55	8
Cn1cc(CC(=O)Nc2cccc(C#N)c2)c2ccccc21	10	6	-4.2*	-32	3.6	1
CC(C)N(C(=O)CSc1nnnn1C1CCCC1)C(C)C	-1	5	-3.7*	-25	0.8	-8
CCOC(=O)CSCC(=O)Nc1c(C(=O)C2CC2)oc2ccccc12	18	5	-4.7*	-9	3.1	0
CC(C)(C)c1cc(N)on1	x	x	x	x	1.2	x
Cc1cc(O)c(-c2n[nH]c3c2C(c2cccc(O)c2)N(Cc2cccnc2)C3=O)cc1Cl (stereo unspecified)	-14	3	1.3	-15	-3.9*	0
Cc1ccccc1NS(=O)(=O)c1cc(C(=O)NCCC2=CCCCC2)ccc1C	-19	8	-3.4*	-6	-1.7	4
c1ccc(Nc2ccc3c4c(cccc24)CC3)cc1	-2	9	-0.93	-13	-0.94	3
COc1ccc(C(C#N)C2(C)OCCO2)cc1OC (stereo unspecified)	3	0	0.11	-8	1	-1
Cc1oc(-c2ccccc2F)nc1CN1CCC(C(=O)NCCC2=CCCCC2)CC1	-28	0	-5.7*	-16	0.1	-3
CCN1/C(=C(\O)c2ccccc2)C(=O)c2ccccc2S1(=O)=O	-15	6	-3.8*	-3	-0.35	-1
CC1=CC(=O)c2c(O)ccc(O)c2C1=O	x	x	-5.5*	x	x	x
Cc1ccc(S(=O)(=O)Cn2nnnc2C(CC(C)C)N2CCN(c3ccc(F)cc3)CC2)cc1 (stereo unspecified)	0	-1	-1.3	-5	-1.2	2
Cc1ccc(C(=O)N/C(=C\c2cccs2)C(=O)NCc2ccncc2)cc1	-5	6	0.27	-11	0.03	-4
CC(=O)Oc1ccc(C(=O)[C@H]2[C@H]3C(=O)N(c4cccc5ccccc45)C(=O)[C@H]3[C@@H]3C=CC=NN32)cc1	x	x	x	x	0.79	x
O=C(O)CCCNc1cc(N2CCC3(CC2)OCCO3)c2noc3c2c1C(=O)c1ccccc1-3	7	122*[fluorescence artefact?]	x	36	x	1
CCOC(=O)/C(=C\c1cccnc1)C(=O)c1cc(C(C)=O)c(Nc2ccccc2)s1	1	7	4.1*	12	-2.1	-6
Cc1ccc(S(=O)(=O)c2nc(Nc3nccs3)sc2Cl)cc1	1	4	-0.3	-9	-3.1*	-8
C=CCn1c(SCC(=O)Nc2c(C)n(C)n(-c3ccccc3)c2=O)nc2sc(C)c(-c3ccccc3)c2c1=O	1	1	-2.4	-13	-1.5	-3
COc1cccc(C(=O)N(Cc2nc(-c3ccc(C)cc3)no2)C(C)C)c1	6	4	-0.13	-11	-1.8	1
CS(=O)(=O)N1CCC(C(=O)Nc2ccc3c(c2)OCCO3)CC1	-7	5	0.28	-7	-0.04	1
O=C1CC2(CCCCCC2)Oc2ccc(Cl)cc21	x	x	0.52	x	x	x
Cc1ccc(C(=O)c2coc3ccc(O)c(Cl)c23)cc1	-11	0	-5.2*	0	-1.6	2
O=C(c1ccc(Cl)cc1)C1C2C(=O)N(c3ccccc3)C(=O)C2C2CCCN21 (stereo unspecified)	-13	58*	-6.9*	-7	-0.24	0
SMILES	PLK1 PBD inh	HIV Rev-RRE inh	Cav3 T inh	PLK1 inh	Pyk2 oligo antag	FAK inh
Cc1nc2ccccc2c(=O)n1/N=C/c1ccccc1	4	0	-0.58	-8	0.91	0
Cc1ccnc2nc(C(=O)Nc3ccc4c(c3)OCO4)nn12	0	8	0.23	-10	1.1	0
CCOC(=O)Nc1ccccc1C(=O)N1CCOCC1	-4	4	1.3	-2	0.82	0
CCOC(=O)c1ccc(NC(=O)CC2C(=O)N(c3ccc(F)cc3)C(=O)N2CCC(C)C)cc1 (stereo unspecified)	-9	12	-4.5*	-9	-1.5	-1
CC(CN(C)Cc1ccccc1)OC(=O)C1COc2ccccc2O1 (stereo unspecified)	-4	2	-0.41	62*	x	1
Cc1[nH]n(-c2ccccc2)c(=O)c1/C=N/c1ccccn1	-23	2	x	-17	0.17	0
COc1ccc(C2NC(=S)N(c3ccccc3)C(C)=C2C(=O)Nc2ccccc2)cc1 (stereo unspecified)	4	-1	-2.7	7	-0.43	-1
CCCCn1c(CCC)nc([N+](=O)[O-])c1Sc1ccc(Cl)cn1	9	12	-9*	-6	-0.99	0
CS(=O)(=O)N(CC(=O)Nc1ccccc1Sc1ccccc1)C1CCCCC1	-28	1	-5.9*	-6	-1	0
CC(=O)Oc1ccc2ccccc2c1C(NC(=O)Cc1ccccc1)c1ccc(Cl)cc1 (stereo unspecified)	16	11	-9.8*	-12	-4*	8
CC(C)(C)C(=O)[C@@H]1[C@@H]2C(=O)N(c3ccc4c(c3)OCCO4)C(=O)[C@@H]2C2c3ccccc3C=CN21 (stereo partly specified)	-13	8	0.29	-1	-1.4	12
COc1ccc(S(=O)(=O)C(C#N)c2nc3ccccc3nc2N2CCCCC2)cc1 (stereo unspecified)	1	30	-4.8*	-7	-0.57	-5
COc1ccc(C)cc1NC(=O)CN(Cc1nnc(-c2ccc(Cl)cc2)o1)C1CCCC1	2	-2	-4.2*	-8	-1.5	-4
COc1ccc(Nc2nc(NCc3ccco3)nc(N/N=C/c3ccccc3)n2)cc1	19	1	-7.6*	-7	-3.2*	3
CC1CCc2c(sc(NS(=O)(=O)c3ccccc3)c2C(=O)OC(C)C)C1 (stereo unspecified)	-4	20	-5.1*	-14	0.6	-1
O=C(CN1C(=O)CCS(=O)(=O)c2ccccc21)Nc1cccc(Cl)c1	10	3	1.4	-11	-0.22	3
Cc1ccc(-c2nnc(SCC(=O)Nc3nccs3)n2N)cc1	-21	3	-0.0041	63*	-0.24	-2
Cn1c(C(=O)N2CCN(C3CCCCC3)CC2)cc2c(=O)n(C)c3ccccc3c21	-29	3	-1.8	-18	x	-4
O=C(COC(=O)c1ccc[nH]c1=O)NCC1CCCO1 (stereo unspecified)	13	8	0.26	-7	0.53	-1
CCCC(c1nnnn1C1CCCC1)N1CCN(c2ccccc2F)CC1 (stereo unspecified)	-1	7	-4.3	3	0.64	0
Cc1cc(/C=C(\C#N)C(=O)NCc2cccs2)c(C)n1-c1ccccc1F	8	3	-4.8*	-10	-1.7	8
Nc1nc(Br)c2c(F)cccc2c1-c1ccc(F)cc1	-23	10	-1.4	-15	-0.87	4
Cc1ccc(C)c(S(=O)(=O)C(C#N)c2nc3ccccc3nc2N2CCOCC2)c1 (stereo unspecified)	15	4	-0.58	-3	-0.07	-5
O=C(NCc1ccccn1)C1CCN(Cc2cnn(-c3ccccc3)c2-n2cccc2)CC1	-1	1	1.2	-4	0.05	1
Cc1ccc(S(=O)(=O)N2CCCC2)cc1S(=O)(=O)N1CCCC1	4	-1	1.5	-6	0.16	-1
COc1ccc2[nH]c(=O)c(CN(C3CCCCC3)C(c3nnnn3Cc3ccco3)C(C)C)cc2c1 (stereo unspecified)	23	43*	x	-8	0.4	12
